# Results from the M2OR odorant receptor database.
# Experiments:
# Conditions in all cases: stereoisomer not certain
# OR3A1 (Homo sapiens) = target: T1, OR3A1 (Homo sapiens) (UniProt P47881)
# T1 sequence (whole entry): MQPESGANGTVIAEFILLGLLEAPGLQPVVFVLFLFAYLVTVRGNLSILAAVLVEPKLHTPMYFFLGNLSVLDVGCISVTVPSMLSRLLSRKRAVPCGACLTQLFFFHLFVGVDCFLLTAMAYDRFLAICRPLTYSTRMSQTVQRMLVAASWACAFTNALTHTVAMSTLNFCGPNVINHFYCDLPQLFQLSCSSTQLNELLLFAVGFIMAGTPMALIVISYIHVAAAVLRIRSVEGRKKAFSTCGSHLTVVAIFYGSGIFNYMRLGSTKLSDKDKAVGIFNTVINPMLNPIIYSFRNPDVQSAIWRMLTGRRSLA
# In short: (§1)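 Each entry records the cell line, G-protein, co-transfected protein and tags used. Methods varied with the source, often transient luciferase assays in mammalian cell lines. A receptor–molecule pair is called responsive (active) if the original authors judged its signal statistically different from baseline and non-responsive (inactive) otherwise.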
# OR2Y1 (Homo sapiens) = OR2Y1 (Homo sapiens) (UniProt Q8NGV0)
# OR2Y1 (Homo sapiens), sequence (Q8NGV0 whole entry): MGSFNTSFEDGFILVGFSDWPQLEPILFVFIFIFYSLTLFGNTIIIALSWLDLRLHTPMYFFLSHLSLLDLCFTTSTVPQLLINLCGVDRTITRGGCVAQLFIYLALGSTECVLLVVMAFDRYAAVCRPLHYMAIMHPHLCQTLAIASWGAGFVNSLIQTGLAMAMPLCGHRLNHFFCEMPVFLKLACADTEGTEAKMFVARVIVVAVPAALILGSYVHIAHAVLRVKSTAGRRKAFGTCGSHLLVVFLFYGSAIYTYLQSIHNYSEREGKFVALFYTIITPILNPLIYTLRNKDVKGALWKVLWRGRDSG
# In short: as §1
# OR2Y1 = system: OR2Y1
# OR2Y1, sequence (as listed by the source): as the sequence (Q8NGV0 whole entry) above, with V200L counted along it
# In short: as §1
# OR2Z1 (Homo sapiens) = OR2Z1 (Homo sapiens) (UniProt Q8NG97)
# OR2Z1 (Homo sapiens), sequence (Q8NG97 whole entry): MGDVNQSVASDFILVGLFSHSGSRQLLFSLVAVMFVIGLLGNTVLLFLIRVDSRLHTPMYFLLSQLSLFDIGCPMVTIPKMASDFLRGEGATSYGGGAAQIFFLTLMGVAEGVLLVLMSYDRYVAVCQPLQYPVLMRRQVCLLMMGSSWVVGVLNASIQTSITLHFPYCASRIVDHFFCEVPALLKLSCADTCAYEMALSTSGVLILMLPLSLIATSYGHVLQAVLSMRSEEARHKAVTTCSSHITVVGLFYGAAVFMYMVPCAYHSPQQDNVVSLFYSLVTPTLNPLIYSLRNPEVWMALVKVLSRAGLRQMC
# In short: as §1
# OR3A1 [1] = system: OR3A1
# In short: as §1
# Target sequence in this assay (as listed by the source): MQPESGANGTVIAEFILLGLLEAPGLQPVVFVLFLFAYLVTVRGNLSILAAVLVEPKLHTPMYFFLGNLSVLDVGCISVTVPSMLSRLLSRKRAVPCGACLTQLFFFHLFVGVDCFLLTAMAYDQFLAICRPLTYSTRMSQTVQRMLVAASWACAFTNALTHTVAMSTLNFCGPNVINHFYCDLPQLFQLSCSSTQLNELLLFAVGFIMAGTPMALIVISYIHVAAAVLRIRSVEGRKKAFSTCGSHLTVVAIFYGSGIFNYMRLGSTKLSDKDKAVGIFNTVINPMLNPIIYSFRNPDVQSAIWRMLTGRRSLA
# OR3A2 (Homo sapiens) = OR3A2 (Homo sapiens) (UniProt P47893)
# OR3A2 (Homo sapiens), sequence (P47893 whole entry): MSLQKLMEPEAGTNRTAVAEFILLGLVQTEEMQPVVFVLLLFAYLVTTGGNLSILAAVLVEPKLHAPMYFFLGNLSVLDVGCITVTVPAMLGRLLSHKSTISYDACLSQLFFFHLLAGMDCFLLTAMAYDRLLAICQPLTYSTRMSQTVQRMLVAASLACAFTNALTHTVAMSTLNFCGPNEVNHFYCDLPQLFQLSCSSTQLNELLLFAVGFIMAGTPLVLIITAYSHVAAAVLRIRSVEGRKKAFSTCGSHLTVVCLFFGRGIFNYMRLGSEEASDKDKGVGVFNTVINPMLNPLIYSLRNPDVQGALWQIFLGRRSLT
# In short: as §1
# OR3A2 R317K = system: OR3A2 R317K
# OR3A2 R317K, sequence (as listed by the source, stated change not applied): as the sequence (P47893 whole entry) above, with R317K counted along it
# In short: as §1
# OR3A3 (Homo sapiens) = OR3A3 (Homo sapiens) (UniProt P47888)
# OR3A3 (Homo sapiens), sequence (P47888 whole entry): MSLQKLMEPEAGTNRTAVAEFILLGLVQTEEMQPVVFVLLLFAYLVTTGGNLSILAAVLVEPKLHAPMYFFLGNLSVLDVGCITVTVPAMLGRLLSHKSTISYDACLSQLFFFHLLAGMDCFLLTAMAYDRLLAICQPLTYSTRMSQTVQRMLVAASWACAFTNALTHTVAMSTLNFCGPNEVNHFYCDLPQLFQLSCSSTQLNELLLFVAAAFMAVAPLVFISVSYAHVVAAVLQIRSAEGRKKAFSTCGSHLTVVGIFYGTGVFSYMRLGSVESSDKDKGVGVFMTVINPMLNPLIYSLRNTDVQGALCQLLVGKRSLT
# In short: as §1
# OR3A3 T48I L132F = system: OR3A3 T48I L132F
# In short: as §1
# OR3A1 [2] = system: OR3A1; remark: listed apart in the source
# In short: as §1
# Target sequence in this assay (as listed by the source): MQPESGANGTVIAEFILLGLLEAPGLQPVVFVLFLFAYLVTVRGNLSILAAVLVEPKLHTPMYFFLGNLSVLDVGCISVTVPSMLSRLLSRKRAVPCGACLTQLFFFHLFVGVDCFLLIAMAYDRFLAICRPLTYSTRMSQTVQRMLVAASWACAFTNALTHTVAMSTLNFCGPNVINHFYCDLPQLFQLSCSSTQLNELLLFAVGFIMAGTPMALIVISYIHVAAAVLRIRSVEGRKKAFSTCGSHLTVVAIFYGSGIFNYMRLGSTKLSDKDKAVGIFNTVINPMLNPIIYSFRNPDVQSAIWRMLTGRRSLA
compound,measurement,setting,value
CC(=O)C=Cc1ccc2c(c1)OCO2,odorant receptor agonist call,OR3A1 (Homo sapiens),active
C=CCOC(=O)Cc1ccccc1,odorant receptor agonist call,OR2Y1 (Homo sapiens),inactive
same,odorant receptor agonist call,OR2Y1,inactive
same,odorant receptor agonist call,OR2Z1 (Homo sapiens),inactive
same,odorant receptor agonist call,OR3A1 (Homo sapiens),inactive
same,odorant receptor agonist call,OR3A1 [1],inactive
same,odorant receptor agonist call,OR3A2 (Homo sapiens),inactive
same,odorant receptor agonist call,OR3A2 R317K,inactive
same,odorant receptor agonist call,OR3A3 (Homo sapiens),inactive
same,odorant receptor agonist call,OR3A3 T48I L132F,inactive
Cc1c([N+](=O)[O-])c(C)c([N+](=O)[O-])c(C(C)(C)C)c1[N+](=O)[O-],odorant receptor agonist call,OR2Y1 (Homo sapiens),inactive
same,odorant receptor agonist call,OR2Z1 (Homo sapiens),inactive
same,odorant receptor agonist call,OR3A1 (Homo sapiens),inactive
same,odorant receptor agonist call,OR3A2 (Homo sapiens),inactive
same,odorant receptor agonist call,OR3A3 (Homo sapiens),inactive
CC(C=O)Cc1ccc2c(c1)OCO2 (stereo not given),odorant receptor agonist call,OR3A1 (Homo sapiens),active
same,odorant receptor agonist call,OR3A1 [2],inactive
same,odorant receptor agonist call,OR3A1 [1],inactive
O=Cc1ccc2c(c1)OCO2,odorant receptor agonist call,OR3A1 (Homo sapiens),inactive
C=CCc1ccc2c(c1)OCO2,odorant receptor agonist call,OR3A1 (Homo sapiens),inactive
